ChEMBL document CHEMBL1124475, “The thieno[3,2-c]pyridine and furo[3,2-c]pyridine rings: new pharmacophores with potential antipsychotic activity” (J Med Chem, 1989)
Active and inactive are the calls of the source. No cut-off for these calls is given here.

Columns and labels:
[1] = target: Serotonin 1 (5-HT1) receptor (Rattus norvegicus, UniProt P28564+P30940+P19327+P28565); experiment: Ability to bind at 5-hydroxytryptamine 1 receptor of rat hippocampus by displacing [3H]5-HT; type: tissue-based
Outline: (§1)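 Rat receptor radioligand displacement, five test-ligand concentrations used to calculate IC50, each assay in duplicate. Some compounds determined four times (in duplicate), with mean IC50 reported.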

[2] = target: T1, Adrenergic receptor alpha-1 (Rattus norvegicus, UniProt P15823+P23944+P43140); experiment: Ability to bind at alpha-1 adrenergic receptor by displacing [3H]WB-4101; type: protein assay; outline: as §1
T1 sequence (P15823 whole entry): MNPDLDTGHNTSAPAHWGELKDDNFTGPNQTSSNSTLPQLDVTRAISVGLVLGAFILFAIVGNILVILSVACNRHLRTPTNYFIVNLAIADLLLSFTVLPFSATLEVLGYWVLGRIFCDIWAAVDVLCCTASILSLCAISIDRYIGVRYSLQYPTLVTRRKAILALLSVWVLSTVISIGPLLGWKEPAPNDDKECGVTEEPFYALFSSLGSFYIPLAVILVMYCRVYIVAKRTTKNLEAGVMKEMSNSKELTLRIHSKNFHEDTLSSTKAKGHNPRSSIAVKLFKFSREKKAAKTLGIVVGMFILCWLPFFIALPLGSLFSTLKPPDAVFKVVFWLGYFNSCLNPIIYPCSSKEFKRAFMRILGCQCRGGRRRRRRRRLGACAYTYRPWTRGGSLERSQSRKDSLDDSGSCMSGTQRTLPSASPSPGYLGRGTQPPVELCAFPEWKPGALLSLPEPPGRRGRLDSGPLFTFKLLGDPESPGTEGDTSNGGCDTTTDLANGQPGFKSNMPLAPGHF
T1 sequence (P23944 whole entry): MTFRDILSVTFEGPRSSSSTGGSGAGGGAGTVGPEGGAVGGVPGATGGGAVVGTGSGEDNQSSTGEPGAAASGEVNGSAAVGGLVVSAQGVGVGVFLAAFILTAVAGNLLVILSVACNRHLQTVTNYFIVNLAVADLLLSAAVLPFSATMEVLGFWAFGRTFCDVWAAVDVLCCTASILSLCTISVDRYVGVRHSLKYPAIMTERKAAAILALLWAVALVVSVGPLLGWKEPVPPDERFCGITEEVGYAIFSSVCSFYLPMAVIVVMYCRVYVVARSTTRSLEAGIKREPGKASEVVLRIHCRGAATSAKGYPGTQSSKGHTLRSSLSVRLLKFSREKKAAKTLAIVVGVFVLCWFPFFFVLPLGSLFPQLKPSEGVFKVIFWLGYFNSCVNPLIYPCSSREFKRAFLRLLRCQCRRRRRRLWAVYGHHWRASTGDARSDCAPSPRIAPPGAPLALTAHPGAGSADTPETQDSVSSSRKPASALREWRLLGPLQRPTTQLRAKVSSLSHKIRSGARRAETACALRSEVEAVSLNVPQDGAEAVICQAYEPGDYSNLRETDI
T1 sequence (P43140 whole entry): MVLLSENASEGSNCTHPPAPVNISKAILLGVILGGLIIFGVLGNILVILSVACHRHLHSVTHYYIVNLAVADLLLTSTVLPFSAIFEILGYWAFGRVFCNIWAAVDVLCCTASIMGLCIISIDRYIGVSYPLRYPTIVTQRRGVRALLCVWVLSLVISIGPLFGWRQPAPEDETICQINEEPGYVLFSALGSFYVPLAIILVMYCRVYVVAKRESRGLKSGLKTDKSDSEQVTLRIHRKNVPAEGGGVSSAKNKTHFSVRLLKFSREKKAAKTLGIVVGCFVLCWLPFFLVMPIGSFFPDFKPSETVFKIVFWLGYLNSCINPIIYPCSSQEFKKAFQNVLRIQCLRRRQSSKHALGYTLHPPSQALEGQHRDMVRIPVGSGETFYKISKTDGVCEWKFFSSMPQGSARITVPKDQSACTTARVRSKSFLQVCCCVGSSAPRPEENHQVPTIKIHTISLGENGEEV

D(2) dopamine receptor = D(2) dopamine receptor (Rattus norvegicus, UniProt P61169); experiment: Ability to bind at Dopamine receptor D2 of rat corpus striatum by displacing [3H]spiperone; outline: as §1
Mus musculus [3] = experiment: Blockade of apomorphine-induced climbing in mice when administered perorally; type: functional
Outline: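 Male mice habituated 30 min in individual cages, then dosed orally (distilled H2O or 0.5% Methocel suspension, 10 mL/kg) or vehicle. Apomorphine 1.5 mg/kg sc given 30 min later. Climbing scored at 10, 20, 30 min post-apomorphine. At least five animals per dose, maximum 100 mg/kg.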

Rattus norvegicus [4] = experiment: Blockade of apomorphine-induced stereotypy in rats when administered perorally; type: functional; conditions: po
Rattus norvegicus [5] = experiment: Conditioned avoidance response (CAR) when administered perorally; type: functional; conditions: po
Rattus norvegicus [6] = experiment: Blockade of Sidman-avoidance activity in rats when administered perorally; type: functional
Outline: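 Rats trained in once-daily Sidman sessions until stable; non-learners after 3 days replaced. Twelve rats dosed 30 min before session. Each rat compared with mean of its previous three drug-free days by paired t test. Testing continued to minimally effective dose; maximum usually 100 mg/kg. MED is mean over 12 animals.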

[7] = target: Serotonin 2 (5-HT2) receptor (Rattus norvegicus, UniProt P30994+P08909+P14842); experiment: Ability to bind at serotonin 5-hydroxytryptamine 2 receptors of rat cortex by displacing [3H]spiperone
[8] = target: T2, 5-hydroxytryptamine receptor 1A (Rattus norvegicus, UniProt P19327); experiment: Ability to bind at 5-hydroxytryptamine 1A receptor of rat hippocampus by displacing [3H]8-OH-DPAT; type: tissue-based; outline: as §1
T2 sequence (P19327 whole entry): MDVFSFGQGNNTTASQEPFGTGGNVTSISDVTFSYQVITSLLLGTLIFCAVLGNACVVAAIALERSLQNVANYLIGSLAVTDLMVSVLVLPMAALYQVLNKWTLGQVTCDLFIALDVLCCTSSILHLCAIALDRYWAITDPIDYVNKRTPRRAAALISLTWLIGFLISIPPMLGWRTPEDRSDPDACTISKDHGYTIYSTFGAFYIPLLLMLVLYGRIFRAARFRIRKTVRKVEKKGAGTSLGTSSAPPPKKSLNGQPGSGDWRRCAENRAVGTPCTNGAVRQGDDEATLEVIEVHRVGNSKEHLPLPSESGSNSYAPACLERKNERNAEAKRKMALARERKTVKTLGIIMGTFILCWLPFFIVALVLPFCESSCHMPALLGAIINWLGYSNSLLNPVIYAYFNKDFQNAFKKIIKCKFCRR

Rattus norvegicus [9] = experiment: Reversal of trifluoperazine-induced catalepsy in rats when administered perorally; Inactive; type: functional, organism-based
Rattus norvegicus [10] = organism: Rattus norvegicus; experiment: animal or person; conditions: po
Mus musculus [11] = experiment: Blockade of apomorphine-induced climbing in mice when administered perorally
Rattus norvegicus [12] = experiment: spontaneous discharge activity of individual noradrenergic neurons in the locus coeruleus (LC) when administered intravenously in anesthetized male Sprague-Dawley rats; (excitatory); type: functional; conditions: iv
Rattus norvegicus [13] = experiment: Induction of catalepsy in rats when administered perorally and maximum dose examined was 4 times the ED50 value established in CAR; Inactive; type: functional, organism-based
Rattus norvegicus [14] = experiment: Spontaneous discharge activity of individual dopaminergic neurons in the substantia nigra (A9 DA cells) when administered intravenously at a dose of 0.1-6.3 mg/kg in anesthetized male Sprague-Dawley rats; (excitatory); type: functional; conditions: A9DA, iv
Rattus norvegicus [15] = experiment: Spontaneous discharge activity of individual dopaminergic neurons in the ventral tegmentum neurons (A10 DA cells) when administered intravenously at a dose of 0.1-6.3 mg/kg in anesthetized male Sprague-Dawley rats; (excitatory); type: functional; conditions: A10DA, iv
Rattus norvegicus [16] = experiment: Spontaneous discharge activity of individual serotonergic neurons in the dorsal raphe (DR) nucleus when administered intravenously in anesthetized male Sprague-Dawley rats; (inhibitory); type: functional; conditions: iv

Sequence of D(2) dopamine receptor (P61169 whole entry): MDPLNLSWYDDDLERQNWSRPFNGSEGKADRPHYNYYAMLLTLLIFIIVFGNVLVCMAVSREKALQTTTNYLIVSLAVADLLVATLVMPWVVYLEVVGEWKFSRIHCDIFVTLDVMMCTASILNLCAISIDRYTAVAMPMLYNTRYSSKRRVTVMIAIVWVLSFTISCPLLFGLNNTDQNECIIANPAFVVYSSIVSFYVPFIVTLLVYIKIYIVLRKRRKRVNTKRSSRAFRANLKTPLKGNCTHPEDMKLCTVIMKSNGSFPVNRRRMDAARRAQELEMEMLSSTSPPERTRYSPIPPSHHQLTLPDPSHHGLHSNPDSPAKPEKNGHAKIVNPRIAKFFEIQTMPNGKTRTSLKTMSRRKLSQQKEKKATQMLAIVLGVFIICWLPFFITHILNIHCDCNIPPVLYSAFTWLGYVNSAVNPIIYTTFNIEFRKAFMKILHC

SMILES	IC50 [1] [nM]	IC50 [2] [nM]	IC50 (D(2) dopamine receptor) [nM]	MED (Mus musculus [3]; po) [mg/kg]	ED50 (Rattus norvegicus [4]) [mg/kg]	ED50 (Rattus norvegicus [5]) [mg/kg]	MED (Rattus norvegicus [6]; po) [mg/kg]	IC50 [7] [nM]	IC50 [8] [nM]	ED50 (Rattus norvegicus [9])	MED50 (Rattus norvegicus [6]) [mg/kg]	ED50 (Rattus norvegicus [10]) [mg/kg]	MED50 (Mus musculus [11]) [mg/kg]	MED50 (Mus musculus [3]) [mg/kg]	ED25 (Rattus norvegicus [12]) [mg/kg]	ED50 (Rattus norvegicus [13])	ED25 (Rattus norvegicus [14]) [mg/kg]	ED25 (Rattus norvegicus [15]) [mg/kg]	ED50 (Rattus norvegicus [16]) [mg/kg]
OC(CCCN1CCN(c2nccc3sccc23)CC1)c1ccc(F)cc1 (stereo not drawn)	3.8	22.8	71.7	10	9	9.9	10	5.8	–	–	–	–	–	–	–	–	–	–	–
CN(C)CCCN1c2ccccc2Sc2ccc(Cl)cc21 [CHLORPROMAZINE]	> 1000	–	–	–	9.6	–	–	–	372	inactive	25	4.1	6	–	–	–	–	–	–
CC1(C)CC(=O)N(CCCCN2CCN(c3nccc4sccc34)CC2)C(=O)C1.Cl	5.7	18.8	115	–	39.7	6	–	3	–	–	50	–	–	10	0.06	inactive	0.086	0.05	0.042
